The M2OR odorant receptor database

Target: T1, UniProt Q8VFG6
T1 sequence (whole entry): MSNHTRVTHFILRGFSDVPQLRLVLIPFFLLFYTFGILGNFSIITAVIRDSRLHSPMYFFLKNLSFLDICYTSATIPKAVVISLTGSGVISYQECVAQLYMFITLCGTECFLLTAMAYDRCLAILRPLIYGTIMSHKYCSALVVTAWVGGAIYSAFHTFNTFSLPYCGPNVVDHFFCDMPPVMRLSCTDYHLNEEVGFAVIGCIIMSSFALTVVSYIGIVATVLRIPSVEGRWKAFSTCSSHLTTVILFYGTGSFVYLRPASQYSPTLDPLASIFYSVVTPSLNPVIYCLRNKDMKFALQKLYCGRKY
Conditions: stereoisomer not certain
Summary of the method: (§1)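 Whether a receptor–molecule pair is responsive (active) rests on the original authors' judgment that its measured signal was statistically different from baseline. Pairs without that judgment are non-responsive (inactive). Sources used varied assay methods, commonly transient luciferase assays in mammalian cell lines.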
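Note: active if original authors judged signal statistically different from baseline.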

Odorant receptor agonist call, inactive:
CCCCCCC(C)=O, CCCCCCC(=O)[O-].[H+], CC(=O)OCC=C(C)C, O=C1Cc2ccccc2O1, COc1cc(C(=O)O)ccc1O, CC12CCC(CC1=O)C2(C)C (stereo not drawn), CC(=O)Oc1ccccc1, CC(C)=CCCC(C)CCO (stereo not drawn), CCCCCC=O, CCCCCCCC(C)=O, CCCCCO, O=c1ccc2ccccc2o1, O=C(c1ccccc1)c1ccccc1, CCCCCCCCS, C=CCOC(=O)CCCCCC, CCCCOC(=O)C(C)OC(=O)CCC (stereo not drawn), CCC(C(=O)O)c1ccccc1 (stereo not drawn), c1ccccc1, CC(=O)OCc1ccccc1

Target: T2, UniProt Q8VFM8
T2 sequence (whole entry): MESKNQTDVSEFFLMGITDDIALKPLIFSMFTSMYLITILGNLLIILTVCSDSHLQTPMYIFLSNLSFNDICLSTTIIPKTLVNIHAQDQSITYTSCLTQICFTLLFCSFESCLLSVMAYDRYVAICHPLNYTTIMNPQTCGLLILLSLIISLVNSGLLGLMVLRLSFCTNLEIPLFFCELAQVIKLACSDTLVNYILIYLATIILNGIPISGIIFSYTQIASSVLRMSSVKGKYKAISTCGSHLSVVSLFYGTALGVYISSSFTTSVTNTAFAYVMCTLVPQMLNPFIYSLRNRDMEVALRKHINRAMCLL
Conditions: stereoisomer not certain
Summary of the method: as §1

Odorant receptor agonist call, inactive:
CCCCCCC(C)=O, CC(=O)OCC=C(C)C, CC(C)CS, CCCC=O, CCSSCC, c1ccc2ncccc2c1, O=C1Cc2ccccc2O1, COc1cc(C(=O)O)ccc1O, CC12CCC(CC1=O)C2(C)C (stereo not drawn), CC(=O)Oc1ccccc1, CCCCCCCOC(=O)C(C)C, CNc1ccccc1C(=O)OC, CC(C)=CCCC(C)CCO (stereo not drawn), CCCCCC=O, CCCCCCCC(C)=O, CSSCc1ccco1, CC(C)=CCCC(C)=CCOC(=O)C(C)C, O=C(c1ccccc1)c1ccccc1, CCOC(=O)C(C)CC (stereo not drawn), CC1CCC(C(C)C)C(=O)C1 (stereo not drawn), CCCCCCCCS, O=C([O-])CCCCCCC(=O)[O-].[H+].[H+], CCc1ccccc1O, C=CC(=C)CCC=C(C)CCC=C(C)C, C=CCOC(=O)CCCCCC, CCCCCOC(=O)CCC, CC1CC=CCCCCCCCCCC(=O)C1 (stereo not drawn), c1ccccc1, CC(=O)OCc1ccccc1
